The text below walks through data of ChEMBL document CHEMBL1153117, “Synthesis of substituted aryloxy alkyl and aryloxy aryl alkyl imidazoles as antileishmanial agents” (Bioorg Med Chem Lett, 2010).

Series [1] is described as follows: Cytotoxicity against mouse J774A1 cells by MTT assay. It counts as cell-based, J774.A1. In a few lines: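 Mouse macrophage line J-774-A-1 tested for cytotoxicity. Viability was read by MTT assay. CC50 (µg/mL) was estimated by the Huber and Koella method.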
Series [2] can be described thus: (§1) Selectivity index, ratio of CC50 for mouse J774A1 cells to IC50 for Leishmania donovani amastigotes. Format: functional, J774.A1. The essentials:
(§2)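 Computed as CC50 in the J-774-A-1 macrophage MTT assay divided by anti-amastigote IC50. The IC50 came from a four-parameter Hill fit of the concentration–response curve.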

Series [3] deals with Leishmania donovani. The experiment in a line: Antileishmanial activity against Leishmania donovani amastigotes. Format: functional, organism-based. The essentials:
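Intracellular L. donovani amastigotes tested in vitro, with sodium stibogluconate, pentamidine and amphotericin B as controls. IC50 (µg/mL) was obtained by nonlinear regression of the concentration–response curve using the four-parameter Hill equation.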

The subject of series [4] is Leishmania donovani. The experiment in a line: Antileishmanial activity against Leishmania donovani infected in hamster assessed inhibition of parasite growth at 50 mg/kg, ip for 10 days. Format: functional. The conditions noted are these: 240 h, route intraperitoneal. The essentials:
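Hamster model (Mesocricetus auratus) infected with L. donovani. Dosed intraperitoneally at 50 mg/kg × 10. Read-out was percent inhibition of parasite growth.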

Series [5] concerns Leishmania donovani. The experiment in a line: Antileishmanial activity against Leishmania donovani promastigotes at 10 ug/mL. It counts as functional. In a few lines: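 L. donovani promastigotes exposed in vitro to 10 µg/mL. Result expressed as percent inhibition.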
Series [6] relates to Leishmania donovani. The experiment in a line: Antileishmanial activity against Leishmania donovani infected in hamster assessed inhibition of parasite growth at 40 mg/kg. It counts as functional.
Series [7] concerns Leishmania donovani. The experiment in a line: Antileishmanial activity against Leishmania donovani promastigotes. Format: functional, organism-based.
For series [8], the system named is Leishmania donovani. The experiment in a line: Antileishmanial activity against Leishmania donovani infected in hamster assessed inhibition of parasite growth at 8 mg/kg, iv for 5 days. Format: functional. Particulars: 120 h; call rule not given here.
The subject of series [9] is J774.A1. Described as §1. It counts as functional. In a few lines: as §2
Series [10] deals with Leishmania donovani. The experiment in a line: Antileishmanial activity against Leishmania donovani infected in hamster assessed inhibition of parasite growth at 20 mg/kg. Format: functional, organism-based. More on the design: dose 20 mg/kg.
Where [11] appears, read: Leishmania donovani, read-out: IC50.

Values after ≈ are worked out from the molar mass of the structure shown.

In series [1], `FC(F)(F)c1ccc(OC(CCn2ccnc2)c2ccccc2)cc1` (stereo unspecified) gave a CC50 of 17.2 mg/L (≈ 49.8 µM). The “Ratio CC50/IC50” value in series [2] came to 36.68. Moreover, in [3] (setting [11]), the IC50 was 0.47 mg/L (≈ 1.36 µM). The molecule also displayed an inhibition in vivo at 50 mg/kg in series [4] of 60%. Also, 10 µg/mL produced 100% inhibition in series [5].

Turning to `CC(CCn1ccnc1)Oc1ccc([N+](=O)[O-])cc1F` (stereo unspecified), the 50% cytotoxic concentration (CC50) in [1] was found to be 15 mg/L (≈ 53.7 µM). Moreover, the IC50 entry in [3] is listed as “Not Active”. Moreover, the inhibition at 10 µg/mL in series [5] came out at 100%.

As for `N=C(N)c1ccc(OCCCCCOc2ccc(C(=N)N)cc2)cc1` [PENTAMIDINE], in [3] (setting [11]), the IC50 amounted to 12.1 mg/L (≈ 35.6 µM). The same molecule registered an inhibition in vivo at 40 mg/kg in series [6] of 92%.

In the case of `CC(CCn1ccnc1)Oc1ccc(C(F)(F)F)cc1` (stereo unspecified), the CC50 in series [1] stood at 7.5 mg/L (≈ 26.4 µM). Moreover, in [2], the “Ratio CC50/IC50” value came to 0.88. The half-inhibitory concentration (IC50) in series [3] (setting [11]) was 8.08 mg/L (≈ 28.4 µM). In series [5], this molecule had an inhibition at 10 µg/mL of 100%.

In the case of `O=[N+]([O-])c1ccc(OC(COc2ccccc2)Cn2ccnc2)c(F)c1` (stereo unspecified), the CC50 in series [1] came out at 29.6 mg/L (≈ 82.8 µM). The “Ratio CC50/IC50” value in series [2] turned out to be 5.76. Besides, in series [3] (setting [11]), the IC50 stood at 5.13 mg/L (≈ 14.4 µM). Besides, the inhibition at 10 µg/mL in [5] was 98.2%.

In series [1], `C[C@@H]1[C@H](O)[C@@H](C)/C=C/C=C/C=C/C=C/C=C/C=C/C=C/[C@H](O[C@@H]2O[C@H](C)[C@@H](O)[C@H](N)[C@@H]2O)C[C@@H]2O[C@](O)(C[C@@H](O)C[C@@H](O)[C@H](O)CC[C@@H](O)C[C@@H](O)CC(=O)O[C@H]1C)C[C@H](O)[C@H]2C(=O)O` [AMPHOTERICIN B] registered a cytotoxic concentration (CC50) of 7.24 mg/L (≈ 7.83 µM). Also, the “Ratio CC50/IC50” value in series [2] was found to be 144.8. The IC50 in series [7] came out at 0.008 mg/L (≈ 0.00866 µM); in series [3] (setting [11]) it was 0.05 mg/L (≈ 0.0541 µM). For the same molecule, in series [8], at 8 mg/kg the inhibition in vivo was 92.2%.

Take `O=[N+]([O-])c1ccc(OC(CCn2ccnc2)c2ccccc2)cc1` (stereo unspecified): the CC50 in series [1] is 25.1 mg/L (≈ 77.6 µM). Besides, the “Ratio CC50/IC50” value in series [2] was 6.57. Moreover, the IC50 in [3] (setting [11]) came out at 3.82 mg/L (≈ 11.8 µM). For the same molecule, 10 µg/mL produced 99% inhibition in series [5].

In [1], `C[C@@H](Cn1ccnc1)[C@@H](Oc1ccc(C(F)(F)F)cc1)c1ccccc1` (relative stereo) yielded a CC50 of 21.7 mg/L (≈ 60.3 µM). Besides, the “Ratio CC50/IC50” value in series [2] is on record as 11.75. Also, the IC50 in series [3] (setting [11]) worked out at 1.85 mg/L (≈ 5.13 µM). Moreover, in series [5], at 10 µg/mL the inhibition was 100%.

sodium stibogluconate: the Ratio CC50/IC50 in [9] came out at 6.38. The molecule further showed an inhibition in series [10] of 84.1%.

Molecule `CC(CCn1ccnc1)Oc1ccccc1[N+](=O)[O-]` (stereo unspecified) registered a CC50 in series [1] above 100 mg/L. In addition, the “Ratio CC50/IC50” value in [2] is above 11.86. The IC50 in [3] (setting [11]) was found to be 8.43 mg/L (≈ 32.3 µM). This molecule returned an inhibition at 10 µg/mL in series [5] of 100%.

With `FC(F)(F)c1ccc(OC(Cn2ccnc2)c2ccccc2)cc1` (stereo unspecified), the CC50 in series [1] was determined as 28.4 mg/L (≈ 85.6 µM). Besides, the “Ratio CC50/IC50” value in series [2] is listed as 13.85. Further, in series [3] (setting [11]), the IC50 amounted to 2.05 mg/L (≈ 6.17 µM). This molecule also showed an inhibition in vivo at 50 mg/kg in series [4] of 46%. Also, the inhibition at 10 µg/mL in series [5] was 98.6%.

Take `O=[N+]([O-])c1ccc(OC(Cn2ccnc2)c2ccccc2)c(F)c1` (stereo unspecified): the CC50 in series [1] stood at 21.2 mg/L (≈ 64.9 µM). Besides, in [2], the “Ratio CC50/IC50” value is recorded as 7.69. Moreover, the IC50 in [3] (setting [11]) was found to be 2.76 mg/L (≈ 8.43 µM). The molecule also had an inhibition at 10 µg/mL in series [5] of 94.6%.

The molecule `C[C@@H](Cn1ccnc1)[C@@H](Oc1ccccc1[N+](=O)[O-])c1ccccc1` (relative stereo) came in with a CC50 in series [1] of 22.1 mg/L (≈ 65.7 µM). In addition, the “Ratio CC50/IC50” value in series [2] is 9.75. Also, in series [3] (setting [11]), the IC50 came to 2.27 mg/L (≈ 6.73 µM). The same molecule gave an inhibition at 10 µg/mL in [5] of 95%.

`O=[N+]([O-])c1ccccc1OC(COc1ccccc1)Cn1ccnc1` (stereo unspecified) had a CC50 in series [1] of 36.2 mg/L (≈ 107 µM). The “Ratio CC50/IC50” value in [2] was 7.51. In addition, the IC50 in series [3] (setting [11]) was found to be 4.82 mg/L (≈ 14.2 µM). Besides, 10 µg/mL produced 95.5% inhibition in series [5].

Consider `O=[N+]([O-])c1ccccc1OC(CCn1ccnc1)c1ccccc1` (stereo unspecified), for which the CC50 in series [1] came to 18 mg/L (≈ 55.5 µM). Moreover, the IC50 in [3] (setting [11]) was 0.48 mg/L (≈ 1.48 µM). In series [4], this molecule showed an inhibition in vivo at 50 mg/kg of 52%. Testing at 10 µg/mL in series [5] gave an inhibition of 100%.

As for `O=[N+]([O-])c1ccc(OC(Cn2ccnc2)c2ccccc2)cc1` (stereo unspecified), in series [1], the midpoint of cytotoxicity, the CC50, lay at 25.2 mg/L (≈ 81.5 µM). In series [2], the “Ratio CC50/IC50” value amounted to 6.79. In [3] (setting [11]), the IC50 stood at 3.71 mg/L (≈ 12 µM). For the same molecule, in series [5], the inhibition at 10 µg/mL was determined as 95.5%.

With `O=[N+]([O-])c1ccc(OC(COc2ccccc2)Cn2ccnc2)cc1` (stereo unspecified), in series [1], the CC50 is 28.1 mg/L (≈ 82.9 µM). Also, the “Ratio CC50/IC50” value in [2] came to 5. Besides, the IC50 in series [3] (setting [11]) was found to be 5.62 mg/L (≈ 16.6 µM). In [5], this molecule had an inhibition at 10 µg/mL of 93.8%.

Turning to `CC(CCn1ccnc1)Oc1ccc([N+](=O)[O-])cc1` (stereo unspecified), in [1], the CC50 is 24.1 mg/L (≈ 92.2 µM). Further, the IC50 entry in series [3] is listed as “Not Active”. The same molecule came in with an inhibition at 10 µg/mL in series [5] of 100%.

In [1], `CC(CCn1ccnc1)Oc1ccc([N+](=O)[O-])cc1C(F)(F)F` (stereo unspecified) showed a CC50 of 7.73 mg/L (≈ 23.5 µM). The “Ratio CC50/IC50” value in series [2] stood at 0.97. Also, the IC50 in series [3] (setting [11]) was found to be 9.97 mg/L (≈ 30.3 µM). In series [5], this molecule showed an inhibition at 10 µg/mL of 100%.

`O=[N+]([O-])c1ccc(OC(CCn2ccnc2)c2ccccc2)c(F)c1` (stereo unspecified) had a CC50 in series [1] of 25.1 mg/L (≈ 73.5 µM). For the same molecule, in series [2], the “Ratio CC50/IC50” value was 8.86. Also, the IC50 in series [3] (setting [11]) worked out at 2.83 mg/L (≈ 8.29 µM). For the same molecule, in [5], the inhibition at 10 µg/mL amounted to 96.3%.

With `FC(F)(F)c1ccc(OC(COc2ccccc2)Cn2ccnc2)cc1` (stereo unspecified), the CC50 in series [1] turned out to be 17.9 mg/L (≈ 49.3 µM). In addition, in series [2], the “Ratio CC50/IC50” value stood at 31.89. The IC50 in series [3] (setting [11]) was 0.56 mg/L (≈ 1.55 µM). In addition, at 50 mg/kg the inhibition in vivo in [4] was 58%. Moreover, in series [5], the inhibition at 10 µg/mL is 100%.

As for `O=[N+]([O-])c1ccccc1OC(Cn1ccnc1)c1ccccc1` (stereo unspecified), half-maximal cytotoxicity in series [1] (CC50) was put at 25.1 mg/L (≈ 81.3 µM). Further, in series [2], the “Ratio CC50/IC50” value was 11.17. Besides, the IC50 in [3] (setting [11]) stood at 2.25 mg/L (≈ 7.27 µM). Besides, testing at 10 µg/mL in series [5] gave an inhibition of 97.5%.

What is called CC50 is the concentration at which the toxic effect on the cells reaches its halfway point. Read a high CC50 as better tolerance by the cells. The IC50 is the midpoint of a concentration-inhibition curve. The term inhibition in vivo denotes the percentage by which the read-out fell short of the control. The low end stands for a response near the control, the high end for a response far below the control. Usually inhibition stands for the drop in the measured response relative to a control, in per cent. High values mean strong suppression, low ones little suppression.
